In test [1] the target is T1, Angiotensin II receptor (AT-1) type-1 (Rattus norvegicus, UniProt P29089+P25095).
T1 sequence (P29089 whole entry): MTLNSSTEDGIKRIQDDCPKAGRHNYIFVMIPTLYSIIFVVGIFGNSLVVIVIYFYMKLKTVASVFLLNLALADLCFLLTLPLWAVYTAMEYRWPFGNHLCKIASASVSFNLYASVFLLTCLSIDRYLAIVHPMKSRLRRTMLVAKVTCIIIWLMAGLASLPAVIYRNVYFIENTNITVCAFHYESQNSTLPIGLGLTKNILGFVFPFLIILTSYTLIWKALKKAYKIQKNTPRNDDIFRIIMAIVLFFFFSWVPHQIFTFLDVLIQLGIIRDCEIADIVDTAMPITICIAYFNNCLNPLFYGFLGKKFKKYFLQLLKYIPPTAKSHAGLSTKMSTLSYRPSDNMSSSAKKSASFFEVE
T1 sequence (P25095 whole entry): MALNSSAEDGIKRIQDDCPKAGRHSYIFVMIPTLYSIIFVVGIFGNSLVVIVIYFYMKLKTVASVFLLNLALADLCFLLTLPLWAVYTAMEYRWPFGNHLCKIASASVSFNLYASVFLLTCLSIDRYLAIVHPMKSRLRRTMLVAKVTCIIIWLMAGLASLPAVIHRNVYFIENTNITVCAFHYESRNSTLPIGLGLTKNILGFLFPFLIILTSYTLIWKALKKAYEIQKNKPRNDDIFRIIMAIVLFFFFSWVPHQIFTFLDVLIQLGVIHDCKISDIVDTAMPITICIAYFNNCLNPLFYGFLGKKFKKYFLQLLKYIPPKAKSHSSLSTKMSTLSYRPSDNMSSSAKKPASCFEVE
As to the kind of experiment: Concentration required to 50% inhibition in specific binding of [125- I]A-II to Angiotensin II receptor in rat uterine membrane. It is filed as cell membranes. The method, boiled down:
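Rat uterine membranes were homogenized in ice-cold Dulbecco's PBS with 5 mM EDTA, spun at 1500g then 100000g, and resuspended in 2 mM EGTA/50 mM Tris-HCl pH 7.5. Nonspecific binding was defined with 10 µM AII. IC50 came from nonlinear least-squares fits, triplicate means.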

The species entered for test [2] is Oryctolagus cuniculus. As to the kind of experiment: No contractile activity was observed up to 10 uM concentration in rabbit aortic rings relative to angiotensin II; NA = no activity. It is filed as functional. The conditions noted are these: Aorta. A digest of the protocol:
(§1)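 Aortic rings were taken from male New Zealand white rabbits (2–2.5 kg) and tested at analogue concentrations up to 10 µM. Potency is relative to the AII concentration/response curve run at the same time on a paired ring from the same aorta.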

Test [3] is filed under the species Oryctolagus cuniculus. Kind of test: No contractile activity was observed up to 10 uM concentration in rabbit aortic rings; NA = no activity. The following applies: Aorta. The format is functional. The method, boiled down:
(§2)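 Aortic rings were taken from male New Zealand white rabbits (2–2.5 kg) and tested at analogue concentrations up to 10 µM. pD2 was calculated from the analogue's concentration/response curve.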

For test [4], the species on record is Oryctolagus cuniculus. Kind of test: Contractile activity in rabbit aortic rings. It is filed as functional, Aorta. The method, boiled down: as §2
The species named for test [5] is Oryctolagus cuniculus. As to the kind of experiment: Contractile activity in rabbit aortic rings relative to angiotensin II. It is filed as functional, Aorta. A digest of the protocol: as §1
Test [6] concerns the target Type-1 angiotensin II receptor (Oryctolagus cuniculus) (UniProt P34976). Kind of test: pA2 value for Angiotensin II receptor.

Active and inactive are the calls of the source. No cut-off for these calls is given here. Positions of bridges follow the written chain, without caps; N, C: chain ends. Non-standard residues stand in square brackets, D forms with d. Residues, ends and D or L forms follow the SMILES beside them. Pen = CC(C)(S)[C@H](N)C(=O)O; hCys = N[C@@H](CCS)C(=O)O; Sar = CNCC(=O)O Some results are limits rather than exact numbers.

Type-1 angiotensin II receptor (Oryctolagus cuniculus), sequence (P34976 whole entry, looked up): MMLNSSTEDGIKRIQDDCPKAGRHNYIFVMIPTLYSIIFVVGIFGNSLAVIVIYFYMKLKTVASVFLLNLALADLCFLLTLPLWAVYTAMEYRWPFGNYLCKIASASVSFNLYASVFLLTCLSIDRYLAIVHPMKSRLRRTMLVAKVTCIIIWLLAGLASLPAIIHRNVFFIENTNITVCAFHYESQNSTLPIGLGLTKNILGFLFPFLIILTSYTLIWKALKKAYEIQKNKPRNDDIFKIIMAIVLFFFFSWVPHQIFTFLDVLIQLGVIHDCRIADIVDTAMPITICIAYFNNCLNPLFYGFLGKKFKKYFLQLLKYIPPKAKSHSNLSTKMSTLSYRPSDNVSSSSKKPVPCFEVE

As usually defined, the IC50 is the point on the concentration scale where inhibition reaches its midpoint. The compound `NC(N)=NCCC[C@H](NC(=O)[C@@H](N)CC(=O)O)C(=O)N[C@H]1CSSC[C@H](C(=O)N[C@@H](Cc2c[nH]cn2)C(=O)N2CCC[C@H]2C(=O)N[C@@H](Cc2ccccc2)C(=O)O)NC(=O)[C@H](Cc2ccc(O)cc2)NC1=O` had an IC50 in test [1] of 10000 nM. Further, in test [2], the Relative potency result was “inactive”. Moreover, the pD2 result in test [3] is “inactive”.
The compound `CC(=O)NCSC[C@H](NC(=O)[C@H](CCCN=C(N)N)NC(=O)[C@@H](N)CC(=O)O)C(=O)N[C@@H](Cc1ccc(O)cc1)C(=O)N[C@H](CSCNC(C)=O)C(=O)N[C@@H](Cc1c[nH]cn1)C(=O)N1CCC[C@H]1C(=O)N[C@@H](Cc1ccccc1)C(=O)O` yielded an IC50 in test [1] of 10000 nM. The Relative potency result in test [2] was “inactive”. Further, the pD2 entry in test [3] was “inactive”.
As to `CC(=O)NCSC[C@H](NC(=O)[C@H](Cc1ccc(O)cc1)NC(=O)[C@@H](CSCNC(C)=O)NC(=O)[C@H](CCCN=C(N)N)NC(=O)[C@@H](N)CC(=O)O)C(=O)N[C@@H](Cc1c[nH]cn1)C(=O)N1CCC[C@H]1C(=O)N[C@@H](Cc1ccccc1)C(=O)O`, the IC50 in test [1] is greater than 10000 nM. The Relative potency entry in test [2] was “inactive”. The pD2 entry in test [3] was “inactive”.
The compound `NC(N)=NCCC[C@H](NC(=O)[C@@H](N)CC(=O)O)C(=O)N[C@H]1CSSC[C@@H](C(=O)N[C@@H](Cc2c[nH]cn2)C(=O)N2CCC[C@H]2C(=O)N[C@@H](Cc2ccccc2)C(=O)O)NC(=O)[C@H](Cc2ccc(O)cc2)NC1=O` had an IC50 in test [1] of 43 nM. In test [4], the pD2 was less than 5. The compound also yielded a Relative potency in test [5] of less than 0.0001.
`CC(=O)NCSC[C@H](NC(=O)[C@H](CCCN=C(N)N)NC(=O)[C@@H](N)CC(=O)O)C(=O)N[C@@H](Cc1ccc(O)cc1)C(=O)N[C@@H](CSCNC(C)=O)C(=O)N[C@@H](Cc1c[nH]cn1)C(=O)N1CCC[C@H]1C(=O)N[C@@H](Cc1ccccc1)C(=O)O`: in test [1], the IC50 is 10000 nM. In test [4], this compound showed a pD2 of less than 5. The compound also returned a Relative potency in test [5] of less than 0.0001.
Consider `NC(N)=NCCC[C@H](NC(=O)[C@@H](N)CC(=O)O)C(=O)N[C@@H]1CSSC[C@@H](C(=O)N[C@@H](Cc2c[nH]cn2)C(=O)N2CCC[C@H]2C(=O)N[C@@H](Cc2ccccc2)C(=O)O)NC(=O)[C@H](Cc2ccc(O)cc2)NC1=O`, for which, in test [2], the Relative potency entry was “inactive”. Also, the pD2 result in test [3] was “inactive”.
`CC1(C)SSC[C@H](NC(=O)[C@H](CCCN=C(N)N)NC(=O)[C@@H](N)CC(=O)O)C(=O)N[C@@H](Cc2ccc(O)cc2)C(=O)N[C@@H]1C(=O)N[C@@H](Cc1c[nH]cn1)C(=O)N1CCC[C@H]1C(=O)N[C@@H](Cc1ccccc1)C(=O)O` (H-DRCY[Pen]HPF-OH; disulfide 3-5) returned an IC50 in test [1] of 1.3 nM. In test [4], this compound returned a pD2 of 5.8. The Relative potency in test [5] is given as 0.001.
Compound `NC(N)=NCCC[C@H](NC(=O)[C@@H](N)CC(=O)O)C(=O)N[C@H]1CSSCC[C@@H](C(=O)N[C@@H](Cc2c[nH]cn2)C(=O)N2CCC[C@H]2C(=O)N[C@@H](Cc2ccccc2)C(=O)O)NC(=O)[C@H](Cc2ccc(O)cc2)NC1=O` (H-DRCY[hCys]HPF-OH; disulfide 3-5) yielded a half-inhibitory concentration (IC50) in test [1] of 13 nM. In test [4], this compound had a pD2 of 6.98. In addition, the Relative potency in test [5] worked out at 0.012.
The like results for `CC1(C)SSC[C@@H](C(=O)N[C@@H](Cc2c[nH]cn2)C(=O)N2CCC[C@H]2C(=O)N[C@@H](Cc2ccccc2)C(=O)O)NC(=O)[C@H](Cc2ccc(O)cc2)NC(=O)[C@H]1NC(=O)[C@H](CCCN=C(N)N)NC(=O)[C@@H](N)CC(=O)O` (H-DR[Pen]YCHPF-OH; disulfide 3-5) were, in that order, 58 nM, 5 and 0.0001.
The like results for `CC1(C)SSC(C)(C)[C@@H](C(=O)N[C@@H](Cc2c[nH]cn2)C(=O)N2CCC[C@H]2C(=O)N[C@@H](Cc2ccccc2)C(=O)O)NC(=O)[C@H](Cc2ccc(O)cc2)NC(=O)[C@H]1NC(=O)[C@H](CCCN=C(N)N)NC(=O)[C@@H](N)CC(=O)O` (H-DR[Pen]Y[Pen]HPF-OH; disulfide 3-5) were, in that order, 2.6 nM, 5 and 0.0001.
With `NC(N)=NCCC[C@H](NC(=O)[C@@H](N)CC(=O)O)C(=O)N[C@H]1CCSSC[C@@H](C(=O)N[C@@H](Cc2c[nH]cn2)C(=O)N2CCC[C@H]2C(=O)N[C@@H](Cc2ccccc2)C(=O)O)NC(=O)[C@H](Cc2ccc(O)cc2)NC1=O` (H-DR[hCys]YCHPF-OH; disulfide 3-5), the IC50 in test [1] came to 10 nM. In test [4], this compound gave a pD2 of 5.91. Further, the Relative potency in test [5] amounted to 0.001.
Taken in the same sequence, the figures for `NC(N)=NCCC[C@H](NC(=O)[C@@H](N)CC(=O)O)C(=O)N[C@H]1CCSSCC[C@@H](C(=O)N[C@@H](Cc2c[nH]cn2)C(=O)N2CCC[C@H]2C(=O)N[C@@H](Cc2ccccc2)C(=O)O)NC(=O)[C@H](Cc2ccc(O)cc2)NC1=O` (H-DR[hCys]Y[hCys]HPF-OH; disulfide 3-5) were 2.1 nM, 8.48 and 0.49.
In the case of `CC[C@H](C)[C@H](NC(=O)[C@@H]1CCCN1C(=O)[C@H](Cc1c[nH]cn1)NC(=O)[C@@H]1CCSSCC[C@H](NC(=O)[C@H](CCCN=C(N)N)NC(=O)CNC)C(=O)N[C@@H](Cc2ccc(O)cc2)C(=O)N1)C(=O)O` (H-[Sar]R[hCys]Y[hCys]HPI-OH; disulfide 3-5), in test [1], the half-maximal inhibitory concentration (IC50) came out at 0.9 nM. In test [2], the Relative potency result was “inactive”. Besides, in test [3], the pD2 entry was “inactive”. Also, in test [6], the Kb is 0.813 nM.
With `CC[C@H](C)[C@H](NC(=O)[C@H](Cc1ccc(O)cc1)NC(=O)[C@@H](NC(=O)[C@H](CCCNC(=N)N)NC(=O)[C@@H](N)CC(=O)O)C(C)C)C(=O)N[C@@H](Cc1cnc[nH]1)C(=O)N1CCC[C@H]1C(=O)N[C@@H](Cc1ccccc1)C(=O)O` [ANGIOTENSIN II], the pD2 in test [4] turned out to be 8.81.
As for H-DRCYIHPF-OH, the IC50 in test [1] is 15 nM. For the same compound, in test [4], the pD2 is reported as 7.68. The compound further came in with a Relative potency in test [5] of 0.092.
The like results for H-DRVYCHPF-OH were, in that order, 20 nM, 7.21 and 0.031.

(Values after ChEMBL document CHEMBL1124840 (J Med Chem, 1990).)
